Source: ChEMBL document CHEMBL3414496, “Synthesis and biological evaluation of novel 2-heteroarylimino-1,3-thiazolidin-4-ones as potential anti-tumor agents” (Eur J Med Chem, 2015)
The source made the active and inactive calls. No cut-off for these calls is given here.

Columns and labels:
HT-29 [1] = assay: Induction of NQO1 expression in human HT-29 cells at 1.5 uM after 6 hrs by Western blotting method; format: functional
Summary of the method: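 Whole-cell lysates from treated HT29 cells in pH 7.5 Hepes/KOH buffer with EDTA, KCl, Igepal, DTT and protease inhibitors. 50 µg protein run on 10-15% SDS-PAGE and transferred to nitrocellulose. Probed overnight at 4°C with anti-HO-1 (1:1 000), anti-NQO1 (1:1 000) or anti-GCL (1:500), then HRP secondary for 45 min and chemiluminescence. Bands normalized to GAPDH (1:10 000), with the DMSO ratio set to 1.00. Representative of three experiments.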

HT-29 [2] = assay: Induction of redox status changes in human HT-29 cells assessed as ROS content in presence of 1 mM ascorbic acid by DCF-DA staining based fluorescence assay (reference value: 64.7 +/- 2.6%)
HT-29 [3] = assay: Induction of ROS generation in human HT-29 cells at cytotoxic IC50 level after 30 mins by DCF-DA staining based fluorescence assay; format: functional, cell-based
Summary of the method: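 HT29 cells treated two days after seeding, then loaded with 50 µM DCF-DA for 15 min at 37°C. Cells trypsinized, washed and resuspended in PBS, and 30 000 cells/sample read by flow cytometry (FL-1). Expressed as % of DMSO-treated cells; […] for 1 h served as positive control. Triplicates from three independent experiments.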

HT-29 [4] = assay: Induction of HO1 expression in human HT-29 cells at 10 uM after 24 hrs by Western blotting method; format: functional
Summary of the method: (§1)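 HT29 whole-cell lysates in Hepes/KOH pH 7.5 with EDTA, KCl, NP40, DTT, protease inhibitors; 50 µg protein on 10–15% SDS-PAGE, nitrocellulose, overnight 4°C primary antibody (GCL 1:500, HO-1 1:1000), HRP secondary, chemiluminescence. Bands normalized to GAPDH (1:10 000), DMSO ratio set at 1.00; representative of three independent experiments.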

HT-29 [5] = assay: Induction of GCL expression in human HT-29 cells at 10 uM after 6 hrs by Western blotting method; format: functional; summary of the method: as §1

Question: Which “fold change (FC)” value (HT-29 [1]) does the source give for `CN(C)c1ccc(/C=C2\S/C(=N\c3csc(-c4ccc(Cl)cc4)c3)NC2=O)cc1` here?
Answer: 1.26

Question: For `CN(C)c1ccc(/C=C2\S/C(=N\c3nc(-c4ccc(Cl)cc4)cs3)NC2=O)cc1`, which Activity (HT-29 [2]) is on record?
Answer: 158.8%

Question: What does the source list for `COc1ccc(/C=C2\S/C(=N\c3csc(-c4ccc(Cl)cc4)c3)NC2=O)cc1OC`?
Answer: Activity (HT-29 [3]): Active; fold change (FC) (HT-29 [4]): 1; fold change (FC) (HT-29 [5]): 1.16
